Blank lines part the entries; values can stand above or below the compound they belong to.
How the values were obtained:
[1] = biological target: T1, Ribonucleoside-diphosphate reductase large subunit (Mus musculus, UniProt P07742); assay: Inhibitory activity of compound against mammalian ribonucleotide reductase; Range is 450-620
T1 sequence (P07742 whole entry): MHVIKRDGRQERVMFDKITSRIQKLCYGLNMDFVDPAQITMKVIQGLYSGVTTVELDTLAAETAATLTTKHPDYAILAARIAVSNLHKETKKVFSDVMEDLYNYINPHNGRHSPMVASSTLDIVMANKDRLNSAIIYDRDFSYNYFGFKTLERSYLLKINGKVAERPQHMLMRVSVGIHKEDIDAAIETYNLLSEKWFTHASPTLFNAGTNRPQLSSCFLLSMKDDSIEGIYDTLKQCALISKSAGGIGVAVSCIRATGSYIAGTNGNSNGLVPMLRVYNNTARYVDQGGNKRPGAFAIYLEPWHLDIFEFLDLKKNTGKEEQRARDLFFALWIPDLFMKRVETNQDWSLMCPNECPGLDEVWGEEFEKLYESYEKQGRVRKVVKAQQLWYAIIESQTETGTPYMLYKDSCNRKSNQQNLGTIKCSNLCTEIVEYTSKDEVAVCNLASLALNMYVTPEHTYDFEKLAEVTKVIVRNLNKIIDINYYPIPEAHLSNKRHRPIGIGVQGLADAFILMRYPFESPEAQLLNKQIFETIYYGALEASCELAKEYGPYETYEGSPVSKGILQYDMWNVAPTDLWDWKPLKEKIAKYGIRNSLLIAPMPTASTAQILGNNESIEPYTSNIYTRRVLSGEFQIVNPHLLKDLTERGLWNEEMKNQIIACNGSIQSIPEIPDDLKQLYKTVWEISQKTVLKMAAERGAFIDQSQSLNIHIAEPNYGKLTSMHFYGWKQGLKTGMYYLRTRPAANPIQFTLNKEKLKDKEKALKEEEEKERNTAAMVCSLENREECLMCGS
Summary of the method: (§1)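 Calf thymus R1 (1 μg) with cloned mouse R2 (2 μg) expressed in E. coli from pET-M2. CDP reduction was run at 35 °C with DTT as reductant. [³H]dCDP was separated on aminophenylboronate and counted by scintillation.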

[2] = biological target: T1, Ribonucleoside-diphosphate reductase large subunit; assay: Inhibitory activity of compound against mammalian ribonucleotide reductase; Range is 35-40; summary of the method: as §1
[3] = biological target: Ribonucleoside-diphosphate reductase RR1 (Homo sapiens) (UniProt P23921+Q7LG56+P31350); assay: Relative inhibitory potency against mammalian ribonucleotide reductase; format: protein-complex assay
[4] = biological target: T2, Ribonucleoside-diphosphate reductase RR1 (Homo sapiens, UniProt P23921+P31350+Q7LG56); assay: Inhibition of mammalian ribonucleotide reductase; format: protein-complex assay; summary of the method: as §1
T2 sequence (P23921 whole entry): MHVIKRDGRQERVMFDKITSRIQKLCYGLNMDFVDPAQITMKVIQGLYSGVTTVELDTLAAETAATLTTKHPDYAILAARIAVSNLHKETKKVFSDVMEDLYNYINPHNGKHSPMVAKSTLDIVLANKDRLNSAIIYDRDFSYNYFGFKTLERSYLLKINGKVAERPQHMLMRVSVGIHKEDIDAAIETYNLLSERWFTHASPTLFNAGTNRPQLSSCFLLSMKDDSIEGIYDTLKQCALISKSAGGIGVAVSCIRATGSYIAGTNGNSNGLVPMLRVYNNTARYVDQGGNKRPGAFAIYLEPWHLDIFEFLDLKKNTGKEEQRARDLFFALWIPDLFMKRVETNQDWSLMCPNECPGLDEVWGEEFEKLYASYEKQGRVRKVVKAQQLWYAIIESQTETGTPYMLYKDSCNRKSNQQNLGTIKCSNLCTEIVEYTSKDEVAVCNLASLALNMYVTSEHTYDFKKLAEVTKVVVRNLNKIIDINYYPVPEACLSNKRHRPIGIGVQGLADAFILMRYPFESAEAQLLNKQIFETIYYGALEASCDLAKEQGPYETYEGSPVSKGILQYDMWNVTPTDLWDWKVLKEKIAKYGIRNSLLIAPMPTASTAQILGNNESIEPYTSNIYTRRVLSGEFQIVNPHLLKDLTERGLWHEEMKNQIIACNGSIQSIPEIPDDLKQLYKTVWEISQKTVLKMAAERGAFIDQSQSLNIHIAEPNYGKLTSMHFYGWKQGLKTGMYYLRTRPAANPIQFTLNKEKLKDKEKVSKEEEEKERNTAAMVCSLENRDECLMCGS
T2 sequence (Q7LG56 whole entry): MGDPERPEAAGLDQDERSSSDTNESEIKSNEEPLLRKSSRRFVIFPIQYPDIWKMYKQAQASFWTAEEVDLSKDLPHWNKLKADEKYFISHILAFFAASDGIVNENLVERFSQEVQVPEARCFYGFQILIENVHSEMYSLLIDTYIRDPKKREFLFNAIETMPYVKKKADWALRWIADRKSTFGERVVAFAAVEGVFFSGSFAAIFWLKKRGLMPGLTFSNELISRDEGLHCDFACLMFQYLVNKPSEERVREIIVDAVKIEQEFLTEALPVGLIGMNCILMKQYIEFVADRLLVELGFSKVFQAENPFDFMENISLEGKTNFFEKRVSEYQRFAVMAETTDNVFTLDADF
T2 sequence (P31350 whole entry): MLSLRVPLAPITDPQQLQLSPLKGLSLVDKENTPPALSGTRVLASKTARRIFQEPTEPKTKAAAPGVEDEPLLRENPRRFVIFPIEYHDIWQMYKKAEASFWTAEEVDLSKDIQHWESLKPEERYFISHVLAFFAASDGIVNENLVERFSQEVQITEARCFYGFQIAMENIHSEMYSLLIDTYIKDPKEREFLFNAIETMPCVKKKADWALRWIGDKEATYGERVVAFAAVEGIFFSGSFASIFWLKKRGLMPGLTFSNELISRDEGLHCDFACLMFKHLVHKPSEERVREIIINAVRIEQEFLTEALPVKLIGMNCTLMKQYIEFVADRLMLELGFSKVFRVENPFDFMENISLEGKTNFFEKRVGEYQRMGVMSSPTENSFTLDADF

[5] = biological target: T1, Ribonucleoside-diphosphate reductase large subunit; assay: Inhibitory activity of compound against mammalian ribonucleotide reductase; Range is 34-35; summary of the method: as §1
[6] = biological target: T1, Ribonucleoside-diphosphate reductase large subunit; assay: Inhibitory activity of compound against mammalian ribonucleotide reductase; Range is 9-15; summary of the method: as §1
[7] = biological target: T1, Ribonucleoside-diphosphate reductase large subunit; assay: Inhibitory activity of compound against mammalian ribonucleotide reductase; Range is 25-29; summary of the method: as §1
[8] = biological target: T1, Ribonucleoside-diphosphate reductase large subunit; assay: Inhibitory activity of compound against mammalian ribonucleotide reductase; Range is 286-336; summary of the method: as §1
[9] = biological target: T1, Ribonucleoside-diphosphate reductase large subunit; assay: Inhibitory activity of compound against mammalian ribonucleotide reductase; Range is 48-58; summary of the method: as §1
[10] = biological target: T1, Ribonucleoside-diphosphate reductase large subunit; assay: Inhibitory activity of compound against mammalian ribonucleotide reductase; Range is 110-230; summary of the method: as §1
[11] = biological target: T1, Ribonucleoside-diphosphate reductase large subunit; assay: Inhibitory activity of compound against mammalian ribonucleotide reductase; Range is 40-42; summary of the method: as §1
[12] = biological target: T1, Ribonucleoside-diphosphate reductase large subunit; assay: Inhibitory activity of compound against mammalian ribonucleotide reductase; Range is 8-20; summary of the method: as §1
[13] = biological target: T1, Ribonucleoside-diphosphate reductase large subunit; assay: Inhibitory activity of compound against mammalian ribonucleotide reductase; Range is 29-30; summary of the method: as §1
[14] = biological target: T1, Ribonucleoside-diphosphate reductase large subunit; assay: Inhibitory activity of compound against mammalian ribonucleotide reductase; Range is 364-460; summary of the method: as §1
[15] = biological target: T1, Ribonucleoside-diphosphate reductase large subunit; assay: Inhibitory activity of compound against mammalian ribonucleotide reductase; Range is 32-38; summary of the method: as §1

Compound: CC(=O)N[C@@H](CC(N)=O)C(=O)N[C@@H](CO)C(=O)N[C@@H](Cc1ccccc1)C(=O)N[C@H](C(=O)N[C@@H](CC(C)C)C(=O)N[C@@H](CC(=O)O)C(=O)N[C@@H](C)C(=O)N[C@@H](CC(=O)O)C(=O)N[C@@H](Cc1ccccc1)C(=O)O)[C@@H](C)O
- IC50 [6]: 9 µM

Compound: CC(=O)N[C@@H](Cc1ccccc1)C(=O)N[C@H](C(=O)N[C@@H](CC(C)C)C(=O)N[C@@H](CC(N)=O)C(=O)N[C@@H](C)C(=O)N[C@@H](CC(=O)O)C(=O)N[C@@H](Cc1ccccc1)C(=O)O)[C@@H](C)O
- IC50 [7]: 25 µM

Compound: CC(=O)N[C@@H](Cc1ccccc1)C(=O)N[C@H](C(=O)N[C@@H](CC(C)C)C(=O)N[C@@H](C)C(=O)N[C@@H](C)C(=O)N[C@@H](CC(=O)O)C(=O)N[C@@H](Cc1ccccc1)C(=O)O)[C@@H](C)O
- IC50 [8]: 286 µM

Compound: CC(=O)N[C@@H](Cc1ccccc1)C(=O)N[C@H](C(=O)N[C@@H](Cc1ccccc1)C(=O)N[C@@H](CC(=O)O)C(=O)N[C@@H](C)C(=O)N[C@@H](CC(=O)O)C(=O)N[C@@H](Cc1ccccc1)C(=O)O)[C@@H](C)O
- IC50 [9]: 48 µM

Compound: Ac-LDADF-OH
- IC50 [4]: > 400 µM
- RI [3]: < 3%

Compound: CC(=O)N[C@@H](CO)C(=O)N[C@@H](Cc1ccccc1)C(=O)N[C@H](C(=O)N[C@@H](CC(C)C)C(=O)N[C@@H](CC(=O)O)C(=O)N[C@@H](C)C(=O)N[C@@H](CC(=O)O)C(=O)N[C@@H](Cc1ccccc1)C(=O)O)[C@@H](C)O
- IC50 [12]: 8 µM

Compound: CC(=O)N[C@@H](Cc1ccccc1)C(=O)N[C@H](C(=O)N[C@@H](CC(C)C)C(=O)N[C@@H](CC(=O)O)C(=O)N[C@@H](Cc1ccccc1)C(=O)O)[C@@H](C)O
- IC50 [14]: 364 µM

Compound: CC(=O)N[C@H](C(=O)N[C@@H](CC(C)C)C(=O)N[C@@H](CC(=O)O)C(=O)N[C@@H](C)C(=O)N[C@@H](CC(=O)O)C(=O)N[C@@H](Cc1ccccc1)C(=O)O)[C@@H](C)O
- IC50 [4]: > 400 µM

Compound: CC(=O)N[C@@H](Cc1ccccc1)C(=O)N[C@H](C(=O)N[C@@H](CC(C)C)C(=O)N[C@@H](CC(=O)O)C(=O)N[C@@H](C)C(=O)N[C@@H](CC(N)=O)C(=O)N[C@@H](Cc1ccccc1)C(=O)O)[C@@H](C)O
- IC50 [15]: 32 µM

Results, then the compound that gave them:

- IC50 [1]: 450 µM
Compound: CC(=O)N[C@@H](Cc1ccccc1)C(=O)N[C@H](C(=O)N[C@@H](CC(C)C)C(=O)N[C@@H](CC(=O)O)C(=O)N[C@@H](C)C(=O)N[C@@H](CCC(=O)O)C(=O)N[C@@H](Cc1ccccc1)C(=O)O)[C@@H](C)O

- IC50 [2]: 35 µM
- RI [3]: 24%
Compound: Ac-FALDADF-OH

- IC50 [4]: > 400 µM
Compound: Ac-LTLDADF-OH

- IC50 [5]: 34 µM
Compound: CC(=O)N[C@@H](Cc1ccccc1)C(=O)N[C@H](C(=O)N[C@@H](CC(C)C)C(=O)N[C@@H](CC(=O)O)C(=O)N[C@@H](C)C(=O)N[C@@H](C)C(=O)N[C@@H](Cc1ccccc1)C(=O)O)[C@@H](C)O

- IC50 [10]: 110 µM
Compound: CC(=O)N[C@@H](Cc1ccccc1)C(=O)N[C@H](C(=O)N[C@@H](CC(C)C)C(=O)N[C@@H](CC(=O)O)C(=O)NCC(=O)N[C@@H](CC(=O)O)C(=O)N[C@@H](Cc1ccccc1)C(=O)O)[C@@H](C)O

- IC50 [4]: > 400 µM
Compound: H-FTLDADF-OH

- IC50 [4]: > 400 µM
Compound: Ac-FTLDADL-OH

- RI [3]: 25%
- IC50 [11]: 40 µM
Compound: Ac-FSLDADF-OH

- IC50 [13]: 29 µM
Compound: CC(=O)N[C@@H](Cc1ccccc1)C(=O)N[C@H](C(=O)N[C@@H](CC(C)C)C(=O)N[C@@H](CC(=O)O)C(=O)N[C@@H](C)C(=O)N[C@@H](CC(C)C)C(=O)N[C@@H](Cc1ccccc1)C(=O)O)[C@@H](C)O

Reference: ChEMBL document CHEMBL1126924, “R2 C-terminal peptide inhibition of mammalian and yeast ribonucleotide reductase” (J Med Chem, 1993)
